In ChEMBL document CHEMBL1136980, “Synthesis of novel 3-(1-(1-substituted piperidin-4-yl)-1H-1,2,3-triazol-4-yl)-1,2,4-oxadiazol-5(4H)-one as antifungal agents” (2009) one finds MIC and Activity data, which are given here for 17 compounds.

Values after ≈ are worked out from the molar mass of the structure shown. Active and inactive are the calls of the source.

Broadly, the MIC is the smallest concentration in the dilution series that meets the test's criterion for growth inhibition. Read a high MIC as weaker potency.

The subject of experiment [1] is Candida albicans. The experiment is described as follows: Antifungal activity against Candida albicans NCIM 3471 by agar plate assay. The experiment is classed as functional. An outline of the steps: (§1)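 In vitro MIC determined by standard agar plate method (cup plate format). Compounds were tested in dimethyl sulfoxide, with DMSO alone as solvent control. Miconazole and fluconazole served as reference standards.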

In experiment [2] the test system is Fusarium oxysporum. Kind of experiment: Antifungal activity against Fusarium oxysporum NCIM 1332 by agar plate assay. The experiment is classed as functional. The method, boiled down: as §1
Experiment [3] has as its system Aspergillus flavus. Kind of experiment: Antifungal activity against Aspergillus flavus NCIM 539 by agar plate assay. The class given is functional. An outline of the steps:
as §1

Experiment [4] concerns Aspergillus niger. Kind of experiment: Antifungal activity against Aspergillus niger NCIM 1196 by agar plate assay. The class given is functional. An outline of the steps:
as §1

In experiment [5] the test system is Cryptococcus neoformans. The experiment is described as follows: Antifungal activity against Cryptococcus neoformans NCIM 576 by agar plate assay. The class given is functional. The method, boiled down:
as §1

For experiment [6], the system named is Aspergillus flavus. The experiment is described as follows: Antifungal activity against Aspergillus flavus NCIM 539 at 200 ug/mL by agar plate assay. The experiment is classed as functional, organism-based.
Experiment [7] relates to Aspergillus niger. The experiment is described as follows: Antifungal activity against Aspergillus niger NCIM 1196 at 200 ug/mL by agar plate assay. The class given is functional, organism-based.
The test system of experiment [8] is Cryptococcus neoformans. Kind of experiment: Antifungal activity against Cryptococcus neoformans NCIM 576 at 200 ug/mL by agar plate assay. The experiment is classed as functional, organism-based.
The test system of experiment [9] is Candida albicans. The experiment is described as follows: Antifungal activity against Candida albicans NCIM 3471 at 200 ug/mL by agar plate assay. The experiment is classed as functional, organism-based.

For `O=C(c1ccccc1)N1CCC(n2cc(-c3noc(=O)[nH]3)nn2)CC1`, the minimal inhibitory concentration (MIC) in experiment [1] was 85 µg/mL (≈ 250 µM); in experiment [2], 88 µg/mL (≈ 259 µM); in experiment [3] it was 42 µg/mL (≈ 123 µM); in experiment [4], 42 µg/mL (≈ 123 µM); in experiment [5], 85 µg/mL (≈ 250 µM).
For the compound `CCCC(=O)N1CCC(n2cc(-c3noc(=O)[nH]3)nn2)CC1`, the minimal inhibitory concentration (MIC) was 90 µg/mL (≈ 294 µM) in [1], 95 µg/mL (≈ 310 µM) in [2] and 85 µg/mL (≈ 277 µM) in experiment [5]. The outcome in experiment [6] and in [7] was inactive.
Consider `CC(C)(C)OC(=O)N1CCC(n2cc(/C(N)=N/O)nn2)CC1`, for which the MIC in [1] turned out to be 35 µg/mL (≈ 113 µM); in experiment [2] it was 35 µg/mL (≈ 113 µM); in [3], 20 µg/mL (≈ 64.4 µM); in [4], 20 µg/mL (≈ 64.4 µM); in experiment [5] it was 40 µg/mL (≈ 129 µM).
For the compound `CC(C)(C)OC(=O)N1CCC(n2cc(-c3noc(=O)[nH]3)nn2)CC1`, the MIC in experiment [1] came to 30 µg/mL (≈ 89.2 µM); in experiment [2] it was 25 µg/mL (≈ 74.3 µM); in experiment [3], 15 µg/mL (≈ 44.6 µM); in experiment [4] it was 20 µg/mL (≈ 59.5 µM). In experiment [8], the result was inactive.
As for `CN1CCC(n2cc(-c3noc(=O)[nH]3)nn2)CC1`, the minimum inhibitory concentration (MIC) in [1] is 20 µg/mL (≈ 79.9 µM); in [2] it was 25 µg/mL (≈ 99.9 µM); in experiment [3], 10 µg/mL (≈ 40 µM); in experiment [4], 12.5 µg/mL (≈ 49.9 µM); in [5] it was 60 µg/mL (≈ 240 µM).
With `CCC(=O)N1CCC(n2cc(-c3noc(=O)[nH]3)nn2)CC1`, the MIC in [1] was 85 µg/mL (≈ 291 µM); in experiment [2], 90 µg/mL (≈ 308 µM); in experiment [3], 42 µg/mL (≈ 144 µM); in experiment [4], 42 µg/mL (≈ 144 µM); in experiment [5], 85 µg/mL (≈ 291 µM).
Take `CC(C)(C)OC(=O)N1CCC(n2cc(C(N)=O)nn2)CC1`: the MIC in experiment [1] worked out at 50 µg/mL (≈ 169 µM); in [2], 55 µg/mL (≈ 186 µM); in experiment [3], 27 µg/mL (≈ 91.4 µM); in [4], 25 µg/mL (≈ 84.6 µM); in experiment [5], 45 µg/mL (≈ 152 µM).
The matching figures for `CS(=O)(=O)N1CCC(n2cc(-c3noc(=O)[nH]3)nn2)CC1`: 20 µg/mL (≈ 63.6 µM), 25 µg/mL (≈ 79.5 µM), 15 µg/mL (≈ 47.7 µM), 10 µg/mL (≈ 31.8 µM) and 27.5 µg/mL (≈ 87.5 µM).
For the compound `Cc1ccc(S(=O)(=O)N2CCC(n3cc(-c4noc(=O)[nH]4)nn3)CC2)cc1`, the MIC is 30 µg/mL (≈ 76.8 µM) in [1]; 33 µg/mL (≈ 84.5 µM) in experiment [2]; 25 µg/mL (≈ 64 µM) in [3]; 20 µg/mL (≈ 51.2 µM) in experiment [4]; 40 µg/mL (≈ 102 µM) in [5].
`CCOC(=O)c1cn(C2CCN(C(=O)OC(C)(C)C)CC2)nn1`: the MIC in experiment [1] came out at 40 µg/mL (≈ 123 µM); in experiment [2] it was 44 µg/mL (≈ 136 µM); in experiment [3], 22 µg/mL (≈ 67.8 µM); in experiment [4] it was 19 µg/mL (≈ 58.6 µM); in experiment [5] it was 35 µg/mL (≈ 108 µM).
On to `CC(C)(C)OC(=O)N1CCC(n2cc(C#N)nn2)CC1`, for which the MIC in experiment [2] was determined as 90 µg/mL (≈ 325 µM); in experiment [3], 55 µg/mL (≈ 198 µM); in [4] it was 50 µg/mL (≈ 180 µM). Also, the result in [9] and in experiment [8] was inactive.
Consider `CC(=O)N1CCC(n2cc(-c3noc(=O)[nH]3)nn2)CC1`, for which the MIC in experiment [1] worked out at 60 µg/mL (≈ 216 µM); in [2], 61 µg/mL (≈ 219 µM); in experiment [3], 31 µg/mL (≈ 111 µM); in [4] it was 31 µg/mL (≈ 111 µM); in experiment [5], 65 µg/mL (≈ 234 µM).
Turning to `OC(Cn1cncn1)(Cn1cncn1)c1ccc(F)cc1F` [FLUCONAZOLE], the MIC came to 5 µg/mL (≈ 16.3 µM) in [1]; 5 µg/mL (≈ 16.3 µM) in experiment [2]; 5 µg/mL (≈ 16.3 µM) in experiment [3]; 10 µg/mL (≈ 32.7 µM) in [4]; 5 µg/mL (≈ 16.3 µM) in [5].
Take `O=C(c1ccc(Cl)cc1)N1CCC(n2cc(-c3noc(=O)[nH]3)nn2)CC1`: the MIC was determined as 40 µg/mL (≈ 107 µM) in [1]; 55 µg/mL (≈ 147 µM) in [2]; 20 µg/mL (≈ 53.4 µM) in experiment [3]; 25 µg/mL (≈ 66.7 µM) in [4]; 40 µg/mL (≈ 107 µM) in experiment [5].
With `Clc1ccc(COC(Cn2ccnc2)c2ccc(Cl)cc2Cl)c(Cl)c1` (stereo not given) [MICONAZOLE], the MIC in experiment [1] came to 25 µg/mL (≈ 60.1 µM); in [2], 25 µg/mL (≈ 60.1 µM); in experiment [3] it was 12.5 µg/mL (≈ 30 µM); in [4], 12.5 µg/mL (≈ 30 µM); in experiment [5] it was 25 µg/mL (≈ 60.1 µM).
Take `O=c1[nH]c(-c2cn(C3CCNCC3)nn2)no1`: the MIC in experiment [1] is 27.5 µg/mL (≈ 116 µM); in experiment [2], 25 µg/mL (≈ 106 µM); in [3], 15 µg/mL (≈ 63.5 µM); in [4], 15 µg/mL (≈ 63.5 µM). Further, the result in experiment [8] was inactive.
Regarding `CCN1CCC(n2cc(-c3noc(=O)[nH]3)nn2)CC1`, the MIC in [1] was determined as 37 µg/mL (≈ 140 µM); in [2], 39 µg/mL (≈ 148 µM); in experiment [3], 19 µg/mL (≈ 71.9 µM); in [4], 19 µg/mL (≈ 71.9 µM); in experiment [5] it was 39 µg/mL (≈ 148 µM).
